Assay results of several laboratories.
Each line is one published result; the experiments were not run side by side.
CDK2 with cyclin A: Cyclin-dependent kinase 2, with cyclin A (CDK2, Homo sapiens, UniProt P24941)
CDK2: Cyclin-dependent kinase 2 (CDK2, Homo sapiens, UniProt P24941)
CDK2 with cyclin E: Cyclin-dependent kinase 2, with cyclin E (CDK2, Homo sapiens, UniProt P24941)

SMILES	target	assay	setting	endpoint	result
Cc1cc(NC(=O)c2cccc3cc(-c4cccc5[nH]nc(N)c45)ccc23)ccc1F	CDK2 with cyclin A	enzyme activity, inhibitor	0.1 µM	activity vs control	100%
Cn1c2c(Cl)c(Cl)ccc2c2cc[nH]c(=O)c21	CDK2	thermal stability, DSF	10 µM	ΔTm	0.6 °C
COc1cc2c(cc1OC)-c1[nH]nc(Nc3cccc(F)c3)c1C2	CDK2 with cyclin E	cell-free assay	0.5 µM	remaining signal	88.6%
CC(C)c1ccc(NC(=O)c2cccs2)c(-c2nc3ccccc3[nH]c2=O)c1	CDK2 with cyclin A	enzyme activity, inhibitor	1 µM	activity vs control	96%
O=C(Nc1cnn(-c2csc(C(=O)NC3COC3)c2)c1)Nc1c(F)cccc1Cl	CDK2 with cyclin A	enzyme activity, inhibitor	5 µM	remaining activity	93.8%
Cn1c2c(Cl)c(Cl)ccc2c2cn[nH]c(=O)c21	CDK2	thermal stability, DSF	10 µM	ΔTm	0.6 °C
CS(=O)(=O)c1cc(C2(NC(=O)c3cncc4c3cnn4-c3ccc(F)cc3)CC2)ccn1	CDK2	cell-free assay, competition with immobilised ligand	1 µM	remaining binding	94%
COc1cc(/C=C/C(=O)CC(=O)/C=C/c2ccc(O)c(OC)c2)ccc1O	CDK2 with cyclin A	enzyme activity, inhibitor	1 µM	activity vs control	107%
CN1CCC2(CC1)NC(=O)c1c(c3ccc(Cl)c(Cl)c3n1C)C2C#N (racemic)	CDK2	thermal stability, DSF	10 µM	ΔTm	0.1 °C
O=C1NC(=O)c2cc(Nc3ccc(F)cc3)c(Nc3ccc(F)cc3)cc21	CDK2 with cyclin E	cell-free assay	0.5 µM	remaining signal	94.3%
FC(F)(F)Oc1cccc(-c2cnc3ccc(-c4ccncc4)nn23)c1	CDK2 with cyclin A	enzyme activity, inhibitor, radiometric	5 µM	activity vs control	10%
N#Cc1c(NC(=O)c2cccc3ccccc23)sc2c1CCCC2	CDK2 with cyclin A	cell-free assay	0.5 µM	remaining signal	100%
CCN1CCC2(CC1)NC(=O)c1c(c3ccc(Cl)c(Cl)c3n1C)C2C#N (racemic)	CDK2	thermal stability, DSF	10 µM	ΔTm	0 °C
O=C(N[C@H]1CCCCC/C=C\C2C[C@@]2(C(=O)O)NC(=O)[C@@H]2C[C@@H](Oc3ccncc3)CN2C1=O)OC1CCCC1 (stereo partly drawn)	CDK2	binding, competition with immobilised ligand	1 µM	remaining binding	87%
Cn1c2c(c3ccc(Cl)c(Cl)c31)C(C#N)C(C)(C)NC2=O (stereo not drawn)	CDK2	thermal stability, DSF	10 µM	ΔTm	0.5 °C
CC(C)[C@H](CO)Nc1nc(Nc2cccc(Cl)c2)c2ncn(C(C)C)c2n1	CDK2 with cyclin E	cell-free assay	0.5 µM	remaining signal	9.88%
Cc1sc(C(=O)NC2COC2)cc1-n1cc(NC(=O)Nc2c(F)cccc2Cl)cn1	Cyclin-dependent kinase 2, with cyclin O (CDK2, Homo sapiens, UniProt P24941)	enzyme activity, inhibitor	10 µM	remaining activity	105%

SMILES	target	assay	setting	endpoint	result
Cn1c2c(c3ccc(Cl)c(Cl)c31)C(C#N)C1(CCOCC1)NC2=O (stereo not drawn)	CDK2	thermal stability, DSF	10 µM	ΔTm	0 °C
Cc1ccc(NC(=O)c2ccc(C)c(C(F)(F)F)c2)cc1C#Cc1nn(C2CCC(O)CC2)c2ncnc(N)c12 (stereo not drawn)	CDK2 with cyclin E	cell-free assay	10 µM	remaining signal	102%
O=C(Nc1cnn(-c2csc(C(=O)NC3COC3)c2)c1)Nc1ccccc1Cl	CDK2 with cyclin E	enzyme activity, inhibitor	5 µM	remaining activity	99%
CN(C)C1CCN(CC#Cc2nn(C3CCCC3)c3nc(NCc4ccccc4)ncc23)C1 (stereo not drawn)	CDK2 with cyclin A	enzyme activity, inhibitor, FRET	1 µM	inhibition	9%
O=C(Nc1cccnn1)N1CC(C/C=C/c2cncc(Oc3ccc(C(F)(F)F)cn3)n2)C1	CDK2	cell-free assay, competition with immobilised ligand	1 µM	remaining binding	100%
Cc1ccc(C(=O)NCc2ccsc2)cc1C#Cc1cn(C(C)C)c2ncnc(N)c12	CDK2 with cyclin A	enzyme activity, inhibitor	1 µM	activity vs control	94%
CSc1cccnc1N1CCN(Cc2nc3ccccc3[nH]2)CC1	CDK2	cell-free assay, competition with immobilised ligand	1 µM	remaining binding	95%
Nc1ncnc2occ(-c3ccc(NC(=O)Nc4cc(C(F)(F)F)ccc4F)cc3)c12	CDK2	cell-free assay, inhibitor	20 µM	remaining signal	0.1%
CCS(=O)(=O)c1cc2cc(C[C@@](O)(CC(C)(C)c3ccc(F)cc3C(N)=O)C(F)(F)F)[nH]c2cn1	CDK2	cell-free assay, competition with immobilised ligand	1 µM	remaining binding	96%
O=C1Cc2c([nH]c3ccc([N+](=O)[O-])cc23)-c2ccccc2N1	CDK2 with cyclin A	cell-free assay	0.5 µM	remaining signal	8.37%
C[C@H](NC(=O)c1cnc2n1[C@](C)(Cc1ccc(C#N)cc1)C(=O)N2c1cc(Cl)c(F)c(Cl)c1)C(=O)NC1(c2ccccn2)CC1	CDK2	cell-free assay, competition with immobilised ligand	1 µM	remaining binding	100%
O=C1Nc2ccc(Cl)cc2C1=Cc1cc(Cl)c(O)c(Cl)c1	CDK2 with cyclin E	cell-free assay	0.5 µM	remaining signal	90%
Cc1cc(-n2nc(Cc3cc(F)cc(C(F)(F)F)c3)nc2C)ccc1C(N)=O	CDK2	cell-free assay, competition with immobilised ligand	1 µM	remaining binding	100%
COc1cc2c(Nc3ccc(Br)cc3F)ncnc2cc1OCC1CCN(C)CC1	CDK2 with cyclin E	cell-free assay	0.5 µM	remaining signal	101%
CN(C(=O)c1ccccc1)c1cc(N(C)c2ccc3c(c2)CCc2ccc(C(=O)NCCN4CCOCC4)cc2C3=O)ccc1F	CDK2	cell-free assay, competition with immobilised ligand	1 µM	remaining binding	96%
CS(=O)(=O)CCNCc1ccc(-c2ccc3ncnc(Nc4ccc(OCc5cccc(F)c5)c(Cl)c4)c3c2)o1	CDK2 with cyclin E	cell-free assay	0.5 µM	remaining signal	98.8%
